In ChEMBL document CHEMBL2384906, “Biological activity, design, synthesis and structure activity relationship of some novel derivatives of curcumin containing sulfonamides” (Eur J Med Chem, 2013):
In brackets after ≈: the same amount, converted by molar mass. Activity calls are given as the source filed them. The calls are words filed in the database; no cut-off is given here.

Key:
Trichoderma viride [1] = experiment: Antifungal activity against Trichoderma viride MTCC 1107 assessed as zone of inhibition at 80 uM after 48 hrs by disc diffusion method; format: functional; details: MTCC 1107, 48 h, read-out: IZ
Procedure, shortened: (§1)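 Spores from 4-day potato dextrose agar cultures, suspended in sterile water at 1.5 × 10⁵ CFU/mL. 0.2 mL was spread on potato dextrose agar. 5 mm filter-paper discs soaked with test compound were laid on the lawn. Incubation was 48 h at 28 °C, then the inhibition zone was measured in mm. Fluconazole was the positive control and acetone the negative control.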

QG-56 = experiment: Cytotoxicity against human QG56 cells after 24 hrs by MTT assay; format: functional, cell-based
Procedure, shortened: (§2)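 The MTT assay seeded 5 × 10⁴ cells per well and grew them 24 h in RPMI 1640 with compound at 2.5–200 µM. Medium without cells was the blank and adriamycin the positive control. MTT was added for 4 h at 37 °C, formazan was solubilised, and absorbance was read at 570 nm. IC50 is the concentration that cuts viability 50% against untreated cells.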

HCT-116 = experiment: Cytotoxicity against human HCT116 cells after 24 hrs by MTT assay; format: functional, cell-based; procedure, shortened: as §2
Trichoderma viride [2] = experiment: Antifungal activity against Trichoderma viride MTCC 1107 assessed as zone of inhibition at 20 uM after 48 hrs by disc diffusion method; format: functional; details: MTCC 1107, 48 h, read-out: IZ; procedure, shortened: as §1
Salmonella typhi [3] = experiment: Antimicrobial activity against Salmonella typhi ATCC 23564 assessed as diameter of inhibition zone at 40 uM after 24 hrs by Kirby -Baur disc diffusion method; format: functional; details: Salmonella enterica subsp. enterica serovar Typhi
Aspergillus niger [4] = experiment: Antifungal activity against Aspergillus niger MTCC 1108 after 48 hrs; format: functional; details: MTCC 1108, 48 h
HepG2 = experiment: Cytotoxicity against human HepG2 cells after 24 hrs by MTT assay; format: functional, cell-based; procedure, shortened: as §2
Aspergillus niger [5] = experiment: Antifungal activity against Aspergillus niger MTCC 1108 assessed as zone of inhibition at 80 uM after 48 hrs by disc diffusion method; format: functional; procedure, shortened: as §1
Bacillus cereus [6] = experiment: Antimicrobial activity against Bacillus cereus MTCC 7350 assessed as diameter of inhibition zone at 40 uM after 24 hrs by Kirby -Baur disc diffusion method; format: functional; details: MTCC 7350, 24 h, read-out: DIZ
Procedure, shortened: (§3)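 Kirby-Bauer disc diffusion was used. Acetone stocks (160 µM) were serially doubled down to 80, 40 and 20 µM. 4 µL of each went onto 5 mm sterile paper discs, which were dried 30 min at 50 °C. Inoculum was 1.5 × 10⁸ CFU/mL diluted to 3 × 10² CFU/mL, and 50 µL was spread on Mueller-Hinton agar. After 24 h at 37 °C the inhibition-zone diameter was measured. Ciprofloxacin served as positive control.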

Aspergillus flavus [7] = experiment: Antifungal activity against Aspergillus flavus MTCC 1021 after 48 hrs; format: functional; details: MTCC 1021, 48 h
Salmonella typhi [8] = experiment: Antimicrobial activity against Salmonella typhi ATCC 23564 after 24 hrs by broth micro serial dilution method; format: functional, Salmonella enterica subsp. enterica serovar Typhi; details: Salmonella enterica, ATCC 23564, 24 h
Bacillus cereus [9] = experiment: Antimicrobial activity against Bacillus cereus MTCC 7350 assessed as diameter of inhibition zone at 80 uM after 24 hrs by Kirby -Baur disc diffusion method; format: functional; details: MTCC 7350, 24 h, read-out: DIZ; procedure, shortened: as §3
Mus musculus = experiment: Antiinflammatory activity in mouse assessed as inhibition of carrageenan-induced increase in paw volume at 200 mg/kg administered 1 hr prior to carrageenan challenge measured after 3 hrs relative to control; format: functional
Procedure, shortened: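 Mice were fasted 2 h and placed in groups of five. Controls received saline i.p. Phenylbutazone was given at 100 mg/kg i.p., curcumin at 200 mg/kg i.p., and derivatives at 200 mg/kg. After 1 h, 0.1 mL of 1% carrageenan in saline was injected subplantar into the right hind paw. Paw volume was followed by plethysmometer for 3 h, and % inhibition was calculated as (Vc − Vt)/Vc × 100.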

Escherichia coli [10] = experiment: Antimicrobial activity against Escherichia coli ATCC 35218 after 24 hrs by broth micro serial dilution method; format: functional; details: ATCC 35218, 24 h
Procedure, shortened: (§4)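 This was broth microdilution in autoclaved Mueller-Hinton broth. 150 µL of compound per well was serially diluted […], and 50 µL of test organism was added. Plates were incubated 24 h at 37 °C and optical density was read.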

Curvularia lunata [11] = experiment: Antifungal activity against Curvularia lunata MTCC 581 assessed as zone of inhibition at 20 uM after 48 hrs by disc diffusion method; format: functional; details: MTCC 581, 48 h, read-out: IZ; procedure, shortened: as §1
Trichoderma viride [12] = experiment: Antifungal activity against Trichoderma viride MTCC 1107 assessed as zone of inhibition at 40 uM after 48 hrs by disc diffusion method; format: functional; details: MTCC 1107, 48 h, read-out: IZ; procedure, shortened: as §1
Pseudomonas aeruginosa [13] = experiment: Antimicrobial activity against Pseudomonas aeruginosa ATCC 15499 after 24 hrs by broth micro serial dilution method; format: functional; details: ATCC 15499, 24 h; procedure, shortened: as §4
Curvularia lunata [14] = experiment: Antifungal activity against Curvularia lunata MTCC 581 after 48 hrs; format: functional; details: MTCC 581, 48 h
Pseudomonas aeruginosa [15] = experiment: Antimicrobial activity against Pseudomonas aeruginosa ATCC 15499 assessed as diameter of inhibition zone at 80 uM after 24 hrs by Kirby -Baur disc diffusion method; format: functional; details: ATCC 15499, 24 h, read-out: DIZ; procedure, shortened: as §3
Staphylococcus aureus [16] = experiment: Antimicrobial activity against Staphylococcus aureus ATCC 11632 after 24 hrs by broth micro serial dilution method; format: functional; details: ATCC 11632, 24 h; procedure, shortened: as §4
Salmonella typhi [17] = experiment: Antimicrobial activity against Salmonella typhi ATCC 23564 assessed as diameter of inhibition zone at 20 uM after 24 hrs by Kirby -Baur disc diffusion method; format: functional; details: Salmonella enterica subsp. enterica serovar Typhi
Escherichia coli [18] = experiment: Antimicrobial activity against Escherichia coli ATCC 35218 assessed as diameter of inhibition zone at 80 uM after 24 hrs by Kirby -Baur disc diffusion method; format: functional; procedure, shortened: as §3
Staphylococcus aureus [19] = experiment: Antimicrobial activity against Staphylococcus aureus ATCC 11632 assessed as diameter of inhibition zone at 80 uM after 24 hrs by Kirby -Baur disc diffusion method; format: functional; details: ATCC 11632, 24 h, read-out: DIZ; procedure, shortened: as §3
Staphylococcus aureus [20] = experiment: Antimicrobial activity against Staphylococcus aureus ATCC 11632 assessed as diameter of inhibition zone at 20 uM after 24 hrs by Kirby -Baur disc diffusion method; format: functional; procedure, shortened: as §3
Salmonella typhi [21] = experiment: Antimicrobial activity against Salmonella typhi ATCC 23564 assessed as diameter of inhibition zone at 80 uM after 24 hrs by Kirby -Baur disc diffusion method; format: functional, Salmonella enterica subsp. enterica serovar Typhi; details: Salmonella enterica, ATCC 23564, 24 h; read-out: DIZ
Pseudomonas aeruginosa [22] = experiment: Antimicrobial activity against Pseudomonas aeruginosa ATCC 15499 assessed as diameter of inhibition zone at 40 uM after 24 hrs by Kirby -Baur disc diffusion method; format: functional; details: ATCC 15499, 24 h, read-out: DIZ; procedure, shortened: as §3
Bacillus cereus [23] = experiment: Antimicrobial activity against Bacillus cereus MTCC 7350 assessed as diameter of inhibition zone at 20 uM after 24 hrs by Kirby -Baur disc diffusion method; format: functional; procedure, shortened: as §3
Pseudomonas aeruginosa [24] = experiment: Antimicrobial activity against Pseudomonas aeruginosa ATCC 15499 assessed as diameter of inhibition zone at 20 uM after 24 hrs by Kirby -Baur disc diffusion method; format: functional; procedure, shortened: as §3
Aspergillus flavus [25] = experiment: Antifungal activity against Aspergillus flavus MTCC 1021 assessed as zone of inhibition at 80 uM after 48 hrs by disc diffusion method; format: functional; procedure, shortened: as §1
Trichoderma viride [26] = experiment: Antifungal activity against Trichoderma viride MTCC 1107 after 48 hrs; format: functional; details: MTCC 1107, 48 h
Curvularia lunata [27] = experiment: Antifungal activity against Curvularia lunata MTCC 581 assessed as zone of inhibition at 80 uM after 48 hrs by disc diffusion method; format: functional; details: MTCC 581, 48 h, read-out: IZ; procedure, shortened: as §1
Staphylococcus aureus [28] = experiment: Antimicrobial activity against Staphylococcus aureus ATCC 11632 assessed as diameter of inhibition zone at 40 uM after 24 hrs by Kirby -Baur disc diffusion method; format: functional; procedure, shortened: as §3
HeLa = experiment: Cytotoxicity against human HeLa cells after 24 hrs by MTT assay; format: functional, cell-based; procedure, shortened: as §2
Curvularia lunata [29] = experiment: Antifungal activity against Curvularia lunata MTCC 581 assessed as zone of inhibition at 40 uM after 48 hrs by disc diffusion method; format: functional; details: MTCC 581, 48 h, read-out: IZ; procedure, shortened: as §1
Bacillus cereus [30] = experiment: Antimicrobial activity against Bacillus cereus MTCC 7350 after 24 hrs by broth micro serial dilution method; format: functional; details: MTCC 7350, 24 h; procedure, shortened: as §4

COc1cc(/C=C/c2noc(/C=C/c3ccc(O)c(OC)c3)c2/N=N/c2ccc(S(=O)(=O)Nc3nc(C)cc(C)n3)cc2)ccc1O
zone of inhibition at 80 µM (Trichoderma viride [1]): 13 mm
IC50 (QG-56): Not Active
IC50 (HCT-116): Not Active
zone of inhibition at 20 µM (Trichoderma viride [2]): 9 mm
diameter of the inhibition zone (DIZ) (Salmonella typhi [3]): inactive
MIC (Aspergillus niger [4]): > 80 µM
IC50 (HepG2): Not Active
inhibition zone (IZ) (Aspergillus niger [5]): inactive
zone of inhibition at 40 µM (Bacillus cereus [6]): 9 mm
MIC (Aspergillus flavus [7]): > 80 µM
MIC (Salmonella typhi [8]): > 80 µM
zone of inhibition at 80 µM (Bacillus cereus [9]): 11 mm
inhibition in vivo at 200 mg/kg (Mus musculus): 41.9%
MIC (Escherichia coli [10]): > 80 µM
zone of inhibition at 20 µM (Curvularia lunata [11]): 9 mm
zone of inhibition at 40 µM (Trichoderma viride [12]): 11 mm
MIC (Pseudomonas aeruginosa [13]): 80 µM (≈ 52.4 µg/mL)
MIC (Curvularia lunata [14]): 80 µM (≈ 52.4 µg/mL)
zone of inhibition at 80 µM (Pseudomonas aeruginosa [15]): 15 mm
MIC (Staphylococcus aureus [16]): > 80 µM
diameter of the inhibition zone (DIZ) (Salmonella typhi [17]): inactive
diameter of the inhibition zone (DIZ) (Escherichia coli [18]): inactive
zone of inhibition at 80 µM (Staphylococcus aureus [19]): 12 mm
diameter of the inhibition zone (DIZ) (Staphylococcus aureus [20]): inactive
zone of inhibition at 80 µM (Salmonella typhi [21]): 10 mm
zone of inhibition at 40 µM (Pseudomonas aeruginosa [22]): 10 mm
diameter of the inhibition zone (DIZ) (Bacillus cereus [23]): inactive
diameter of the inhibition zone (DIZ) (Pseudomonas aeruginosa [24]): inactive
inhibition zone (IZ) (Aspergillus flavus [25]): inactive
MIC (Trichoderma viride [26]): 80 µM (≈ 52.4 µg/mL)
zone of inhibition at 80 µM (Curvularia lunata [27]): 13 mm
diameter of the inhibition zone (DIZ) (Staphylococcus aureus [28]): inactive
IC50 (HeLa): Not Active
zone of inhibition at 40 µM (Curvularia lunata [29]): 11 mm
MIC (Bacillus cereus [30]): > 80 µM
